Source: ChEMBL document CHEMBL5042548, “Multiparameter Optimization of Oxidative Phosphorylation Inhibitors for the Treatment of Pancreatic Cancer” (J Med Chem, 2022)
pIC50: −log10 of the molar value. Activity calls are given as the source filed them. The rule behind the calls is not given here.

Key:
[1] = test system: MIA PaCa-2; assay: Cytotoxicity against human MIA PaCa-2 cells assessed as inhibition of cell growth incubated for overnight in glucose-containing medium followed by compound addition and measured after 7 days by MTT assay; type: functional, cell-based; settings: MIA PaCa-2, 168 h
Procedure, shortened: (§1)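 7-day MTT in glucose medium (RPMI 1640 + 10% FBS). Seeding is 200 cells/well for MIA PaCa-2 and 300 cells/well for BxPC-3, overnight at 37 °C, 5% CO2, before compound. MTT 3 mg/mL is added for 4 h, then DMSO, and absorbance is read at 570 nm. IC50 is by nonlinear regression; ≥3 independent experiments.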

[2] = test system: MIA PaCa-2; assay: Cytotoxicity against human MIA PaCa-2 cells assessed as inhibition of cell growth incubated for overnight in glucose-containing medium followed by compound addition and measured after 3 days by MTT assay; type: functional, cell-based; settings: MIA PaCa-2, 72 h
Procedure, shortened: (§2)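 MIA PaCa-2 3-day MTT in glucose medium (RPMI 1640 + 10% FBS) or galactose medium (glucose-free RPMI + 10 mM galactose + 10% FBS). Galactose wells are seeded at 8000 cells/well. MTT read-out is at 570 nm after DMSO solubilization. IC50 is by nonlinear regression; ≥3 independent experiments.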

[3] = test system: BXPC-3; assay: Cytotoxicity against human BXPC-3 cells assessed as inhibition of cell growth incubated for overnight in glucose-containing medium followed by compound addition and measured after 7 days by MTT assay; type: functional, cell-based; settings: BXPC-3, 168 h; procedure, shortened: as §1
[4] = test system: MIA PaCa-2; assay: Cytotoxicity against human MIA PaCa-2 cells assessed as inhibition of cell growth incubated for overnight in galactose-containing medium followed by compound addition and measured after 3 days by MTT assay; type: functional, cell-based; settings: MIA PaCa-2, 72 h; procedure, shortened: as §2
[5] = Inhibition of oxidative phosphorylation in human MIA PaCa-2 cells assessed as reduction in ATP production incubated for 24 hrs in galactose-containing medium by celltiter-glo luminescence cell viability assay; type: functional, cell-based; settings: MIA PaCa-2, 24 h
Procedure, shortened: (§3)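 MIA PaCa-2 cells are seeded at 10000 cells/well in glucose RPMI + 10% FBS or in glucose-free RPMI + 10 mM galactose + 10% FBS. Total ATP is measured by CellTiter-Glo luminescence 24 h after compound. IC50 is by nonlinear regression; ≥3 independent experiments.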

[6] = Inhibition of oxidative phosphorylation in human MIA PaCa-2 cells assessed as reduction in ATP production incubated for 24 hrs in glucose-containing medium by celltiter-glo luminescence cell viability assay; type: functional, cell-based; settings: MIA PaCa-2, 24 h; procedure, shortened: as §3
[7] = Toxicity in C57BL/6 mouse allografted with mouse Panc02 cells assessed as body weight loss at 7.5 mg/kg, ip administered once a day for 28 days and measured twice per week; type: organism-based; settings: in vivo, 672 h, time 28 day
Procedure, shortened: (§4)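 Female C57BL/6 mice, 6-10 weeks old, get 5×10^6 Pan02 cells s.c. in the right flank and are randomized at ~100 mm3 (n = 5/group). Dosing is daily for 28 days. Vehicle is 10% DMSO/50% PG/40% saline, except 15 mg/kg uses 10% DMSO/60% PG/30% saline. Caliper volume (length×width²)/2 and body weight are recorded twice weekly.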

[8] = Metabolic stability in mouse liver microsomes assessed as half life at 10 uM measured up to 60 mins in presence of NADPH by LC-MS/MS analysis; type: ADME, Microsome; settings: for half-life at 10 µM: liver microsomes; for t1/2: microsomes, 1 h, 10 µM
[9] = Metabolic stability in human liver microsomes assessed as half life at 10 uM measured up to 60 mins in presence of NADPH by LC-MS/MS analysis; type: ADME, Microsome; settings: for half-life at 10 µM: liver microsomes; for t1/2: microsomes, 1 h, 10 µM
[10] = Toxicity in C57BL/6 mouse allografted with mouse Panc02 cells assessed as drug tolerability at 7.5 mg/kg, ip administered once a day for 28 days; type: organism-based; settings: in vivo, 672 h, time 28 day
[11] = Toxicity in C57BL/6 mouse allografted with mouse Panc02 cells assessed as drug tolerability at 15 mg/kg, ip administered once a day for 28 days; type: organism-based; settings: in vivo, 672 h, time 28 day
[12] = Toxicity in C57BL/6 mouse allografted with mouse Panc02 cells assessed as body weight loss at 15 mg/kg, ip administered once a day for 28 days and measured twice per week; type: organism-based; settings: in vivo, 672 h, time 28 day; procedure, shortened: as §4
[13] = Toxicity in C57BL/6 mouse allografted with mouse Panc02 cells assessed as drug tolerability at 2.5 mg/kg, ip administered once a day for 28 days; type: organism-based; settings: in vivo, 672 h, time 28 day
[14] = Toxicity in C57BL/6 mouse allografted with mouse Panc02 cells assessed as body weight loss at 2.5 mg/kg, ip administered once a day for 28 days and measured twice per week; type: organism-based; settings: in vivo, 672 h, time 28 day; procedure, shortened: as §4
[15] = test system: Panc02; assay: Antitumor activity against mouse Panc02 cells allografted in C57BL/6 mouse syngeneic model assessed as tumor growth inhibition at 2.5 mg/kg, ip administered once daily for 28 days and measured twice per week; type: functional, organism-based; settings: time 28.0 day; procedure, shortened: as §4

Row | Compound | pIC50 [1] | pIC50 [2] | pIC50 [3] | pIC50 [4] | other results
1 | CCN(CC)S(=O)(=O)c1ccc(S(=O)(=O)N2CCC[C@@H](C(=O)N3CCC(C(F)(F)F)CC3)C2)cc1 | 6.49 | < 5.00 | 6.43 | 6.96 | 
2 | CN(C)S(=O)(=O)c1ccc(S(=O)(=O)N2CCC[C@@H](C(=O)N3CCC(F)(F)CC3)C2)cc1 |  | < 5.52 | 6.25 | 7.14 | pIC50 [5]: 7.10; pIC50 [6]: < 5.52; Activity [7]: Non-Toxic; half-life at 10 µM [8]: 32 min; half-life at 10 µM [9]: > 60 min; Activity [10]: Non-Toxic
3 | CCN(CC)S(=O)(=O)c1ccc(S(=O)(=O)N2CCC[C@@H](C(=O)N[C@H]3CC[C@H](OC)CC3)C2)cc1 | 5.87 | < 5.00 | 5.70 | 5.64 | 
4 | CP(C)(=O)c1ccc(S(=O)(=O)N2CCC[C@@H](C(=O)N3CCC(F)(F)CC3)C2)cc1 | < 4.52 |  | < 4.52 |  | 
5 | CCN(CC)S(=O)(=O)c1ccc(S(=O)(=O)N2CCC[C@@H](C(=O)NC3CCOCC3)C2)cc1 | 5.42 | < 5.00 | 5.07 | 5.87 | 
6 | CCN(CC)S(=O)(=O)c1ccc(S(=O)(=O)N2CCC[C@@H](C(=O)N3CCC(C(F)F)CC3)C2)cc1 | 6.38 | < 5.00 | 6.35 | 6.85 | 
7 | CCN(CC)S(=O)(=O)c1ccc(S(=O)(=O)N2CCC[C@@H](C(=O)N[C@@H]3CCOC3)C2)cc1 | 6.12 | < 5.00 | 5.64 | 7.00 | 
8 | O=C([C@@H]1CCCN(S(=O)(=O)c2ccc(S(=O)(=O)C3CC3)cc2)C1)N1CCC(F)(F)CC1 | 7.59 |  | 6.89 |  | 
9 | CC(C)NS(=O)(=O)c1ccc(S(=O)(=O)N2CCC[C@@H](C(=O)N3CCC(F)(F)CC3)C2)cc1 | 6.46 |  | 6.33 |  | t1/2 [8]: 23.1 min; t1/2 [9]: 19.7 min
10 | CCOC(=O)[C@@H]1CCCN(S(=O)(=O)c2ccc(S(=O)(=O)N(CC)CC)cc2)C1 |  |  |  |  | GI50 ([1]; time 7 day): 600 nM
11 | FC(F)(F)c1ccc(/C=C/c2nc(COc3ccc(CCCCn4ccnn4)cc3)co2)cc1 [MUBRITINIB] | 7.29 |  |  |  | 
12 | O=C([C@@H]1CCCN(S(=O)(=O)c2ccc(S(=O)(=O)N3CC[C@@H](O)C3)cc2)C1)N1CCC(F)(F)CC1 | 6.68 | < 5.52 | 6.48 | 6.87 | Activity [11]: Non-Toxic; pIC50 [5]: 6.91; pIC50 [6]: < 5.52; Activity [12]: Non-Toxic; half-life at 10 µM [8]: 26.2 min; half-life at 10 µM [9]: 31 min
13 | CCN(CC)S(=O)(=O)c1ccc(S(=O)(=O)N2CCC[C@@H](C(=O)N3CCOCC3)C2)cc1 | 6.46 | < 5.00 | 6.10 | 6.80 | 
14 | CC(C)CS(=O)(=O)c1ccc(S(=O)(=O)N2CCC[C@@H](C(=O)N3CCC(F)(F)CC3)C2)cc1 | 7.10 |  | 6.51 |  | 
15 | CCN(CC)S(=O)(=O)c1ccc(S(=O)(=O)N2CCC[C@@H](C(=O)N[C@H]3CCOC3)C2)cc1 | 5.78 | < 5.00 | 5.28 | 6.54 | 
16 | CCN(CC)S(=O)(=O)c1ccc(S(=O)(=O)N2CCC[C@@H](C(=O)N[C@H]3CC[C@@H](OC)CC3)C2)cc1 | 6.02 | < 5.00 | 5.67 | 6.23 | 
17 | CCN(CC)S(=O)(=O)c1ccc(S(=O)(=O)N2CCC[C@@H](C(=O)N3CC[C@@H](OC)C3)C2)cc1 | 5.41 | < 5.00 | 4.94 | 5.97 | 
18 | O=C([C@@H]1CCCN(S(=O)(=O)c2ccc(S(=O)(=O)C3COC3)cc2)C1)N1CCC(F)(F)CC1 | 6.96 |  | 6.44 |  | 
19 | CCN(CC)C(=O)c1ccc(S(=O)(=O)N2CCC[C@@H](C(=O)N3CCC(F)(F)CC3)C2)cc1 | 7.15 |  | 6.62 |  | 
20 | CCN(CC)S(=O)(=O)c1ccc(S(=O)(=O)N2CCC[C@@H](C(=O)N3CCC(COC)CC3)C2)cc1 | 6.60 | < 5.00 | 5.87 | 7.30 | 
21 | CCN(CC)S(=O)(=O)c1ccc(S(=O)(=O)N2CCC[C@@H](C(=O)N3CCC(F)(F)CC3)C2)cc1 | 7.80 | < 5.00 | 6.92 | 7.72 | pIC50 [5]: 7.67; pIC50 [6]: < 5.52; t1/2 [8]: 2.6 min; half-life at 10 µM [9]: 2.74 min
22 | CCN(CC)S(=O)(=O)c1ccc(S(=O)(=O)N2CCC[C@@H](C(=O)N3CCC(O)CC3)C2)cc1 | 6.06 | < 5.00 | 5.33 | 6.64 | 
23 | CCC(CC)S(=O)(=O)c1ccc(S(=O)(=O)N2CCC[C@@H](C(=O)N3CCC(F)(F)CC3)C2)cc1 | 7.89 |  | 7.40 |  | t1/2 [8]: 8.7 min; t1/2 [9]: 17.1 min
24 | CCN(CC)S(=O)(=O)c1ccc(S(=O)(=O)N2CCC[C@@H](C(=O)N3CC[C@H](OC)C3)C2)cc1 | 5.61 | < 5.00 | 5.17 | 6.34 | 
25 | O=C([C@@H]1CCCN(S(=O)(=O)c2ccc(S(=O)(=O)C3CCC3)cc2)C1)N1CCC(F)(F)CC1 | 8.05 | < 5.52 | 7.11 | 7.90 | Activity [13]: Non-Toxic; Activity [14]: Non-Toxic; pIC50 [5]: 7.80; pIC50 [6]: < 5.52; half-life at 10 µM [8]: 44 min; half-life at 10 µM [9]: > 60 min; Activity [15]: Active
26 | O=C([C@@H]1CCCN(S(=O)(=O)c2ccc(S(=O)(=O)N3CC[C@H](O)C3)cc2)C1)N1CCC(F)(F)CC1 | 6.23 |  | 6.24 |  | 
27 | CCN(CC)S(=O)(=O)c1ccc(S(=O)(=O)N2CCC[C@@H](C(=O)N3CCS(=O)(=O)CC3)C2)cc1 | 6.05 | < 5.00 | 5.35 | 6.66 | 
28 | CCP(=O)(CC)c1ccc(S(=O)(=O)N2CCC[C@@H](C(=O)N3CCC(F)(F)CC3)C2)cc1 | 4.67 |  | < 4.52 |  | 
29 | CCN(CC)S(=O)(=O)c1ccc(S(=O)(=O)N2CCC[C@@H](C(=O)N3CCC(OC)CC3)C2)cc1 | 6.85 | < 5.00 | 5.85 | 7.30 | 
